Experimental data taken from PMC3863817 (Scientific Reports, 2013).

Columns and labels:
KB cells = experiment: Measurement of cellular ATP levels; assay type: cell-based, human; details: positive control, 1 μM for 4 h
How it was run: (§1)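 Cells plated at 2 × 10^5 per well and grown 1 day. They were exposed to 20 μM test compound for 4, 8, 16 or 24 h, or to rotenone (1 μM, 4 h) as positive control, at 37°C. KB cells were in folic acid-depleted RPMI-1640 and COS7 in DMEM, each with 10% FBS. Harvested cells were lysed in 1% TCA/4 mM EDTA for 20 min on ice, then Tris (pH 7.4). ATP was read with a bioluminescent kit on a chemiluminometer.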

COS7 cells = experiment: Measurement of cellular ATP levels; assay type: cell-based, African green monkey; details: positive control, 1 μM for 4 h
How it was run: as §1

With `C=C(C)[C@H]1Cc2c(ccc3c2O[C@@H]2COc4cc(OC)c(OC)cc4[C@@H]2C3=O)O1` [rotenone] the “Cellular ATP level, in words” value (KB cells) was “induce a decrease in cellular ATP level” and the “Cellular ATP level, in words” value (COS7 cells) was “induce a decrease in cellular ATP level”.
